# According to ChEMBL document CHEMBL4680075, “Small-Molecule CD4-Mimics: Structure-Based Optimization of HIV-1 Entry Inhibition” (ACS Med Chem Lett, 2016):
# Key:
# [1] = test system: Human immunodeficiency virus 1; assay: Antiviral activity against HIV1 Clade B infected in human TZM-bl cells assessed as inhibition of viral entry incubated for 30 mins prior to infection and measured after 48 hrs post infection by luciferase reporter gene assay; assay type: functional, organism-based; conditions: Human immunodeficiency virus 1, Clade B
# [2] = test system: Human immunodeficiency virus 1; assay: Binding affinity to HIV1 YU-2 gp120 assessed as change in gibbs free energy by isothermal titration calorimetric analysis
# [3] = test system: Human immunodeficiency virus 1; assay: Antiviral activity against HIV1 Clade C infected in human TZM-bl cells assessed as inhibition of viral entry incubated for 30 mins prior to infection and measured after 48 hrs post infection by luciferase reporter gene assay; assay type: functional, organism-based; conditions: Human immunodeficiency virus 1, Clade C
# [4] = test system: Human immunodeficiency virus 1; assay: Binding affinity to HIV1 YU-2 gp120 assessed as change in entropy by isothermal titration calorimetric analysis
# [5] = test system: Human immunodeficiency virus 1; assay: Binding affinity to HIV1 YU-2 gp120 assessed as change in enthalpy by isothermal titration calorimetric analysis
# [6] = test system: Human immunodeficiency virus 1; assay: Antiviral activity against HIV1 pseudotyped with A-MLV envelop glycoprotein infected in dog Cf2Th/CD4-CCR5 cells assessed as inhibition of viral entry incubated for 30 mins prior to infection and measured after 48 hrs post infection by luciferase reporter gene assay; assay type: functional, organism-based; conditions: Human immunodeficiency virus 1, Cf2Th-CCR5
# Outline: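 Control counterscreen: Cf2Th-CD4/CCR5 cells infected with luciferase-expressing HIV-1 pseudotyped with amphotropic murine leukemia virus envelope glycoproteins, compound at increasing concentrations; luciferase activity in target cells as percent of no-compound infection; IC50 from this.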
# [7] = Binding affinity to HIV1 YU-2 gp120 by isothermal titration calorimetric analysis; set-up: species or system Human immunodeficiency virus 1
# [8] = test system: Human immunodeficiency virus 1; assay: Antiviral activity against HIV1 YU-2 infected in dog Cf2Th/CD4-CCR5 cells assessed as inhibition of viral entry incubated for 30 mins prior to infection and measured after 48 hrs post infection by luciferase reporter gene assay; assay type: functional, organism-based; conditions: Human immunodeficiency virus 1, YU-2, Cf2Th-CCR5
# Outline: (§1)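 Cf2Th-CD4/CCR5 target cells infected with recombinant luciferase-expressing HIV-1 pseudoviruses bearing the indicated strain's envelope glycoproteins, with compound at increasing concentrations; infection read as target-cell luciferase activity, expressed as percent of infection without compound; IC50 derived from this.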
# [9] = test system: Human immunodeficiency virus 1; assay: Antiviral activity against HIV1 JRFL infected in dog Cf2Th/CD4-CCR5 cells assessed as inhibition of viral entry incubated for 30 mins prior to infection and measured after 48 hrs post infection by luciferase reporter gene assay; assay type: functional, organism-based; conditions: Human immunodeficiency virus 1, JRFL; outline: as §1
# [10] = test system: Human immunodeficiency virus 1; assay: Antiviral activity against HIV1 AD8 infected in dog Cf2Th/CD4-CCR5 cells assessed as inhibition of viral entry incubated for 30 mins prior to infection and measured after 48 hrs post infection by luciferase reporter gene assay; assay type: functional, organism-based; conditions: Human immunodeficiency virus 1, AD8, Cf2Th-CCR5; outline: as §1
Compound,IC50 [1] [µM],deltaG [2] [kcal/mol],IC50 [3] [µM],-TdeltaS [4] [kcal/mol],deltaH [5] [kcal/mol],IC50 [6] [µM],Kd [7] [µM],IC50 [8] [µM],IC50 [9] [µM],IC50 [10] [µM]
CNCc1ccc2c(c1)C[C@H](CNC(=N)N)[C@H]2NC(=O)C(=O)Nc1ccc(Cl)c(F)c1,3.5,-10,17,10.7,-20.7,> 100,0.047,1.3,14.5,3.1
N=C(N)NC[C@H]1Cc2ccccc2[C@@H]1NC(=O)C(=O)Nc1ccc(Cl)c(F)c1,–,-9.5,–,8.4,-17.9,94.3,0.11,3.8,66.8,8.5
CN(Cc1ccc2c(c1)[C@H](NC(=O)C(=O)Nc1ccc(Cl)c(F)c1)[C@@H](CNC(=N)N)C2)C(=N)N,–,-9.6,–,4.6,-14.2,83.7,0.095,1.6,19.7,1.2
CN(Cc1ccc2c(c1)C[C@H](CNC(=N)N)[C@H]2NC(=O)C(=O)Nc1ccc(Cl)c(F)c1)C(=N)N,–,-9.6,–,5.8,-15.4,> 100,0.095,0.8,6.1,1.6
CNCc1ccc2c(c1)C[C@@H](CNC(=N)N)[C@@H]2NC(=O)C(=O)Nc1ccc(Cl)c(F)c1,–,-8.1,–,5.1,-13.2,> 100,1.2,21,> 100,–
CNCc1ccc2c(c1)[C@H](NC(=O)C(=O)Nc1ccc(Cl)c(F)c1)[C@@H](CNC(=N)N)C2,–,-10.4,–,17.8,-28.2,> 100,0.024,2.1,37.3,6.7
CNCc1ccc2c(c1)[C@@H](NC(=O)C(=O)Nc1ccc(Cl)c(F)c1)[C@H](CNC(=N)N)C2,–,-7.5,–,3.8,-11.3,> 100,3.4,87.8,> 100,> 100
